# Apaf-1 inh – inhibitors of human Apaf-1 apoptosome, primary screen, biochemical, DEVD-Rh110 fluorescence, uHTS; Apoptotic protease-activating factor 1 (Homo sapiens), O14727; reconstituted apoptosome caspase-3 activity; inhibition, % at 20 µM; 330,000 compounds, 0.71% hits; AID 489030, 2010; active means inhibition of at least 40% at 20 µM;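 further: plate controls were DMSO wells for no effect and DEVD-CHO caspase inhibitor wells for full effect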
#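 Material: reconstituted apoptosome with Apaf-1, cytochrome c, caspase-9, procaspase-3, dATP / Buffer or medium: pH 7.5 Hepes buffer with CHAPS, BSA, DTT / Also added: cytochrome c with DEVD-Rh110 / Schedule: compound with Apaf-1, dATP, procaspase-3 30 min, then 50 min reaction, room temperature / Technique: rhodamine 110 fluorescence at Ex 480/Em 540 nm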
# SENP8 block-1 – human SENP8 protease inhibitors, primary screen, biochemical, fluorescence, Nedd8 protein substrate, uHTS; recombinant SENP8; Sentrin-specific protease 8 (Homo sapiens), Q96LD8; 360,000 compounds, 0.64% hits; inhibition, % at 20 µM; in the data active means inhibition mostly above about 40%, no sharp cut-off; inactive means mostly below about 27%
# SENP6 inh – SENP6 protease inhibitors, primary screen, biochemical, luminescence, uHTS | Recombinant SENP6 catalytic domain, aminoluciferin luminescence | inhibition, % at 10 µM | 330,000 compounds, 1.8% hits;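 active means inhibition above about 50% at the single tested dose, limit read from the data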;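 further: plate controls were DMSO wells with enzyme for no effect and DMSO wells lacking enzyme for full effect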
# Target sequence (Q9GZR1 628-1112 limits assumed): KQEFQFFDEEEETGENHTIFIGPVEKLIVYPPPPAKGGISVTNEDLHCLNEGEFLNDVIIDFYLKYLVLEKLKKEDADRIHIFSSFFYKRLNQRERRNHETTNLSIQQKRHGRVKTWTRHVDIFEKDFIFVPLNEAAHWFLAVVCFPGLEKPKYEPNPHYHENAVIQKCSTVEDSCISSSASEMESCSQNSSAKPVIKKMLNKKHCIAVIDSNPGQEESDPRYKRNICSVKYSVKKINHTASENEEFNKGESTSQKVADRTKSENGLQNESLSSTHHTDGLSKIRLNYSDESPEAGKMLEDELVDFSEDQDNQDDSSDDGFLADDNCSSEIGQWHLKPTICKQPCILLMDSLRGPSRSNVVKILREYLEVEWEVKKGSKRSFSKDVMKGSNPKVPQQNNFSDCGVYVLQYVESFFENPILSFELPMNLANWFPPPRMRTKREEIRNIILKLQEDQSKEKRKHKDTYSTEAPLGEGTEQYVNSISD
# SENP8 block-2 – SENP8 protease inhibitors, primary screen, biochemical, luminescence; purified SENP8, Z-RLRGG-aminoluciferin cleavage; inhibition, % at 10 µM; 330,000 compounds, 1.2% hits; in the data active means inhibition above about 50%
# SENP7 inh – SENP7 protease inhibitors, primary screen, biochemical, luminescence, uHTS; Sentrin-specific protease 7 (Homo sapiens), Q9BQF6; recombinant SENP7, Z-RLRGG-aminoluciferin luminescence, 40 min; inhibition, % at 5 µM; 330,000 compounds, 1.5% hits;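 active means inhibition above about 50% at the single test dose, limit read from the data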;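 further: plate controls were DMSO with enzyme for no effect and no enzyme buffer wells for full effect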
# SENP1 inh – human SENP1 catalytic domain inhibitors, primary screen, biochemical, FRET, uHTS. 360,000 compounds, 0.21% hits. inhibition, % at 10 µM. recombinant SENP1 catalytic domain, CyPet-SUMO1-YPet FRET cleavage. Sentrin-specific protease 1 (Homo sapiens), Q9P0U3;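 active means inhibition at least 30% at 10 µM, raw YFP signal under a set limit, fluorescence ratio 0.5 to 1.5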;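 further: 0% = enzyme with DMSO and 100% = no enzyme wells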
#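 Compound: 10 µM single point, 0.5% DMSO; Test system: hSENP1 catalytic domain, recombinant; Timing: 50 min reaction at room temperature; Technique: FRET, CFP and YFP emission; Control set: no-enzyme wells low, DMSO-plus-enzyme wells high control.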
# SENP8 confirm – SENP8 protease inhibitors, retest, confirmation, biochemical, luminescence, single concentration; shares compounds with SENP7 inh; 6,200 compounds, 40% hits; inhibition, % at 12.5 µM; Recombinant SENP8, Z-RLRGG-aminoluciferin luminescence, 60 min;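 active means mean inhibition across replicates above about 50%, limit read from the data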
# SENP6 confirm – SENP6 protease inhibitors, confirmation, biochemical, luminescence, single concentration; shares compounds with SENP7 inh; recombinant SENP6, Z-RLRGG-aminoluciferin luminescence; inhibition, % at 12.5 µM; 6,200 compounds, 58% hits; AID 488915, 2010
# SENP7 conf – SENP7 protease inhibitors, retest, confirmation, biochemical, luminescence, single concentration | shares compounds with SENP7 inh | AID 488917, 2010 | recombinant SENP7, Z-RLRGG-aminoluciferin luminescence, 40 min | inhibition, % at 12.5 µM | 6,200 compounds, 69% hits
# Casp3 select – caspase-3 protease inhibitors, confirmation, selectivity assay for SENP inhibitor project, biochemical, single concentration; inhibition, % at 12.5 µM; purified caspase-3, Z-DEVD-aminoluciferin luminescence, 60 min; shares compounds with SENP7 inh; 6,200 compounds, 60% hits; AID 488918, 2010;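 active means mean inhibition above about 50%, limit read from the data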;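 further: plate controls were enzyme with DMSO for no effect and wells without caspase-3 for full effect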
# Target sequence (P42574 28-227 limits assumed): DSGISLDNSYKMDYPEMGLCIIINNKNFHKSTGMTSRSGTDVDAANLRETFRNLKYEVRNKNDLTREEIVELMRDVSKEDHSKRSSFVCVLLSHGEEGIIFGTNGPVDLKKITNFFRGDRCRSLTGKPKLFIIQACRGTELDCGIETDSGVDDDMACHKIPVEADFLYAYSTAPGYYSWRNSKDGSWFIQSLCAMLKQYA
# SENP luc ctr – luminescence interference (SENP counter-screen); shares compounds with SENP7 inh; 6,200 compounds, 39% hits; inhibition, % at 12.5 µM; Pre-incubated SENP8/Z-RLRGG-aminoluciferin, luciferase luminescence interference;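 active means mean inhibition above about 50% when retested at one dose, limit read from the data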;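 further: plate controls were DMSO wells with completed reaction for no effect and substrate without enzyme for full effect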
# * hit, by the source's call; i = inactive; . = not tested or not shown. Most compounds without a hit are left out; they make up all but 2.9% or so of the library.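 How the source made its calls, unless noted: active means mean inhibition above about 50% in the one-dose retest (limit read from the data); inactive means the rest.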
SMILES,Apaf-1 inh,SENP8 block-1,SENP6 inh,SENP8 block-2,SENP7 inh,SENP1 inh,SENP8 confirm,SENP6 confirm,SENP7 conf,Casp3 select,SENP luc ctr
c1ccc2nc(-c3ccc(N4CCOCC4)cc3)ccc2c1,1,-281,93*,81*,97*,-61,66*,80*,93*,76*,39
COc1ccc(Cc2cc(NCc3ccccc3)c3ncn(C(C)C)c3c2)cc1,35,12,-2,5,3,1,.,.,.,.,.
Cc1cccc(NC(=O)COc2ccc(Br)cc2)n1,2,14,6,-3,18,0,.,.,.,.,.
O=C(N/N=C/c1ccc2c(c1)OCO2)C(=O)Nc1ccccc1Cl,-15,-96,0,23,-6,1,.,.,.,.,.
CC(=O)N1CCN(c2ccc(NC(=O)c3ccc(N4CCCC4)c([N+](=O)[O-])c3)cc2Cl)CC1,12,11,-2,3,-5,2,.,.,.,.,.
CC(C)(C)NC(=O)C1c2ccccc2OCC(=O)N1Cc1ccccn1 (stereo unspecified),.,4,.,.,.,0,.,.,.,.,.
COc1cccc(/C=N/NC(=O)N/N=C/c2cccc(OC)c2O)c1O,2,-2,50,50*,1,-1,-3,39,65*,61*,27
Cc1nc(C)c(C(=O)Nc2ncc([N+](=O)[O-])s2)o1,-1,22,98*,95*,89*,-32,98*,98*,102*,98*,96*
CCOC(=O)c1ccc(NC(=O)N2CCc3ccccc3C2)cc1,7,-2,10,13,5,0,.,.,.,.,.
Cc1nc(NC(=O)c2ccccc2)sc1-c1csc(NCc2ccccc2)n1,10,-77,80*,64*,75*,-20,-7,-5,-5,21,12
CN(C)c1ccc(C(=O)N2CCC2(C)C(=O)O)cc1 (stereo unspecified),.,6,.,.,.,0,.,.,.,.,.
N#CCSc1ccc(-c2nc3ccccc3[nH]2)cn1,9,-238,7,48,68*,-1,71*,68*,89*,82*,74*
Cc1nccc(-c2cc(-c3ccc(Cl)cc3Cl)no2)n1,-9,0,89*,84*,88*,2,73*,77*,94*,84*,20
c1ccc(-c2noc(CSc3nc4ccccc4o3)n2)cc1,8,7,-9,-13,1,2,.,.,.,.,.
CCN(CC(=O)c1c(N)n(C)c(=O)n(C)c1=O)c1cccc2ccccc12,3,-279,84*,54*,29,-18,12,12,7,-4,-3
CC1(Oc2cccc(C#N)c2)CCN(Cc2ccccc2OC(F)F)C1 (stereo unspecified),.,9,.,.,.,2,.,.,.,.,.
CC1Cc2ccccc2N1C(=O)/C=C/c1cccc(F)c1 (stereo unspecified),19,20,28,51*,55*,2,1,74*,90*,61*,55*
O=C(COc1ccccc1Cl)Nc1ccc(Cl)cn1,17,4,74*,38,48,2,24,61*,86*,60*,6
Fc1ccc(-c2nnc(-c3ccc(Cl)cc3Cl)o2)cc1,5,7,74*,72*,92*,2,60*,65*,86*,79*,14
CCCS(=O)(=O)NC(=O)C1(C)CCN(C(=O)c2cc(C)oc2C)C1 (stereo unspecified),.,24,.,.,.,-1,.,.,.,.,.
CN(C)C1CN(Cc2cn(Cc3ccc(Cl)cc3)nn2)S(=O)(=O)C1 (stereo unspecified),.,14,.,.,.,1,.,.,.,.,.
CC(=O)c1cnc2cc(-c3ccccc3)nn2c1C,1,-277,-12,-15,-5,-3,.,.,.,.,.
C=CCC[C@@H](Cc1ccc(F)cc1)C(=O)OC[C@@H](NC(=O)[C@@H](CC=C)CC(=O)N[C@H](CO)Cc1ccccc1)C(C)(C)C,19,-1,-24,-6,-11,2,.,.,.,.,.
N#C/C(=C\c1ccc2c(c1)OCCO2)C(=O)Nc1ccc(C(=O)O)cc1,1,5,-11,4,10,2,.,.,.,.,.
COC(=O)c1sc2nc3c(cc2c1N)CCCC3,-6,-404,20,57*,75*,-84,5,72*,91*,76*,51*
SMILES,Apaf-1 inh,SENP8 block-1,SENP6 inh,SENP8 block-2,SENP7 inh,SENP1 inh,SENP8 confirm,SENP6 confirm,SENP7 conf,Casp3 select,SENP luc ctr
COc1cc(Cl)c(CNC[C@H]2O[C@@H](n3cnc4c(N)ncnc43)[C@H](O)[C@@H]2O)c(Cl)c1O,10,11,.,.,-6,0,.,.,.,.,.
OC(c1ccc(F)cc1)c1nc(-c2ccoc2)cs1 (stereo unspecified),.,14,.,.,.,-1,.,.,.,.,.
CC(C)(COC(=O)c1ccccc1)N1CC2CCC(C1)O2,.,8,.,.,.,1,.,.,.,.,.
N#Cc1ccc(C(=O)Nc2nc3ccccc3[nH]2)cc1,9,-33,69*,50*,73*,0,2,40,71*,68*,-1
COc1ccc(OC)c(NC(=O)C(=O)N/N=C/c2ccccc2[N+](=O)[O-])c1,-7,16,-7,-4,92*,1,7,8,7,4,3
Cc1cccc2c(N=Nc3ccccc3)c(O)[nH]c12,8,19,-3,-9,54*,10,12,13,35,12,7
COC(=O)c1sccc1NC(=O)CC1NCCNC1=O (stereo unspecified),-6,18,-11,-4,-8,2,.,.,.,.,.
O=C(/C=C/c1ccc(Cl)cc1Cl)c1nc2ccccc2[nH]1,9,-23,15,-9,5,-2,.,.,.,.,.

# Screening data (PubChem)
